Data reported in ChEMBL document CHEMBL4425113, “Chromenopyrazole, a Versatile Cannabinoid Scaffold with in Vivo Activity in a Model of Multiple Sclerosis” (J Med Chem, 2016).
pIC50, pKi: −log10 of the molar value. The source made the active and inactive calls. The calls are words filed in the database; no cut-off is given here.

How the values were obtained:
Cannabinoid receptor 1 = Cannabinoid receptor 1 (Homo sapiens, UniProt P21554); experiment: biochemical; format: cell-based, HEK293
Cannabinoid receptor 2 [1] = biological target: T1, Cannabinoid receptor 2 (Homo sapiens, UniProt P34972); experiment: Displacement of [3H]-CP55940 from human CB2 receptor expressed in HEK293 cell membranes after 90 mins by liquid scintillation counting method
T1 sequence (P34972 whole entry): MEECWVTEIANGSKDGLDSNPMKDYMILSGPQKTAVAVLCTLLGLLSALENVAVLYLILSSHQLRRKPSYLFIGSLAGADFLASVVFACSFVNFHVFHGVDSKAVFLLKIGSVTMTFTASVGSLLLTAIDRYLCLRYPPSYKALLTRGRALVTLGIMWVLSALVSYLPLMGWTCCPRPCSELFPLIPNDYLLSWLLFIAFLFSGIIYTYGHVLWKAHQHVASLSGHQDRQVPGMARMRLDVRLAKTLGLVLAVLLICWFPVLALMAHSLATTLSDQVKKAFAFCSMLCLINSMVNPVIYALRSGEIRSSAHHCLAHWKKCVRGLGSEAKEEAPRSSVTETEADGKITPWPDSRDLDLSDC

Homo sapiens = species on record: Homo sapiens; experiment: Selectivity ratio of Ki for human CB1 receptor to Ki for human CB2 receptor
Method in brief: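 Membranes from cells transfected with hCB1 (8 μg/well; Tris 50 mM, MgCl2 5 mM, EDTA 2.5 mM, BSA 0.5 mg/mL, pH 7.4) or hCB2 (4 μg/well; EGTA 2.5 mM, BSA 1 mg/mL, pH 7.5); [3H]CP55940, 90 min at 30 °C. […] Nonspecific binding 10 μM WIN55212-2; GF/C filtration, scintillation; ≥3 experiments in triplicate.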

Cannabinoid receptor 2 [2] = biological target: T1, Cannabinoid receptor 2; experiment: Agonist activity at human CB2 receptor expressed in HEK293 cell membranes assessed as inhibition of forskolin-stimulated cAMP accumulation at 200 nM after 60 mins by HTRF assay; format: functional, cell-based
Method in brief: (§1)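 HEK293 cells stably expressing hCB2, 5.000 cells/well, forskolin-stimulated; Lance-Ultra TR-FRET cAMP kit, 60 min room temperature with HTRF reagents; 665/620 nm ratio converted to cAMP via standard curve; forskolin level set to 100%.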

Cannabinoid receptor 2 [3] = biological target: T1, Cannabinoid receptor 2; experiment: Agonist activity at human CB2 receptor expressed in HEK293 cell membranes assessed as inhibition of forskolin-stimulated cAMP accumulation at 1 uM after 60 mins by HTRF assay; format: functional, cell-based
Method in brief: as §1

Cannabinoid receptor 2 [4] = biological target: T1, Cannabinoid receptor 2; experiment: Agonist activity at human CB2 receptor expressed in HEK293 cell membranes assessed as inhibition of forskolin-stimulated cAMP accumulation after 60 mins by HTRF assay; format: functional, cell-based
Cannabinoid receptor 2 [5] = biological target: T1, Cannabinoid receptor 2; experiment: Agonist activity at human CB2 receptor expressed in HEK293 cell membranes assessed as induction of [35S]-GTPgammaS binding after 60 mins by liquid scintillation spectrometric method; format: functional
[6] = Binding affinity to PDEA modified AGP (unknown origin) at 40 uM by surface plasmon resonance method; format: ADME; conditions: human, isolated protein
Mus musculus = experiment: Antiinflammatory activity in TMEV-induced SJL/J mouse demyelinating disease model assessed as reduction of microglial activation by measuring […] in Iba-1 expression at 5 mg/kg, ip administered for 7 days by fluorescence assay; format: functional, organism-based
Method in brief: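 Female SJL/J mice, 12 weeks, inoculated intracerebrally (right hemisphere) with TMEV DA strain; sham get vehicle. Compound 5 mg/kg i.p. daily for 7 days, vehicle 10% DMSO in PBS. Perfused brains PFA-fixed; sections stained anti-Iba1 (1:1,000) plus Alexa secondary; confocal fluorescence intensity, 6 sections/animal, ≥5 animals/group; Kruskal–Wallis test.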

Sequence of Cannabinoid receptor 1 (P21554 whole entry): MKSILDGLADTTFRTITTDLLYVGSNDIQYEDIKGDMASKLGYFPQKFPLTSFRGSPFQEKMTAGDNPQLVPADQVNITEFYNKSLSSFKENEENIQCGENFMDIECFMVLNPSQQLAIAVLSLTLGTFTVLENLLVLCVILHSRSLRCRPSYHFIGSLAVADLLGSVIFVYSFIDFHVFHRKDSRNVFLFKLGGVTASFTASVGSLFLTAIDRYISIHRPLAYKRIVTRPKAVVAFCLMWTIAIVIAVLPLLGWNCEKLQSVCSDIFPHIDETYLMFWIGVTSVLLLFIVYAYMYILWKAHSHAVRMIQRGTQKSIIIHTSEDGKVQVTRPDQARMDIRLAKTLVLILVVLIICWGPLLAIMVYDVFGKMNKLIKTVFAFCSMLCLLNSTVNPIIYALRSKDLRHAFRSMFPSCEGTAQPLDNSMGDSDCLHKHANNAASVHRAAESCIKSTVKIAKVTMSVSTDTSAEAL

Q: With `CCCCCCC(C)(C)c1cc(OC)c2c(c1)OC(C)(C)c1cnoc1-2` as the compound, how does the pKi (Cannabinoid receptor 1) read?
A: Its pKi is under 4.40.

Q: And the pKi (Cannabinoid receptor 2 [1])?
A: The pKi was 7.89.

Q: What about the Ratio Ki (Homo sapiens) of the same compound?
A: Its Ratio Ki is over 3100.

Q: What about the inhibition (Cannabinoid receptor 2 [2]) of the same compound?
A: Its inhibition is “Active”.

Q: And the inhibition (Cannabinoid receptor 2 [3])?
A: The inhibition was “Active”.

Q: What about the Emax (Cannabinoid receptor 2 [4]) of the same compound?
A: The Emax was 101%.

Q: And the pIC50 (Cannabinoid receptor 2 [4])?
A: The pIC50 was 8.38.

Q: What about the Emax (Cannabinoid receptor 2 [5]) of the same compound?
A: The Emax was 98%.

Q: And the PB [6]?
A: The PB was “Active”.

Q: And the Activity (Mus musculus)?
A: The Activity was “Active”.
